# Assay results published in the array DNA melting data of Ke et al. (doi:10.1101/2024.01.08.574731).
# How the values were obtained:
# [1] = melting temperature; fluorescence melt of hairpins on a sequencing array, two-state fit, raised by 9.35 °C to match UV melts; conditions: sodium 0.088 M
# Summary of the method: (§1)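 On a sequenced MiSeq flow cell, library hairpins with annealed Cy3 and quencher oligos were imaged for Cy3 fluorescence in 2.5 °C steps up to 60 °C, in 50 mM Na-HEPES pH 8.0, 25 mM NaCl. Normalisation used pre-quench Cy3 and control constructs. Bootstrapped two-state fits gave melting temperature and folding enthalpy, combined by inverse variance across four replicates and with fitted temperatures raised by 9.35 °C to match UV melts.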
# [2] = folding enthalpy; higher = less favourable; fluorescence melt of hairpins on a sequencing array, two-state fit; conditions: sodium 0.088 M
# Summary of the method: as §1
Sequence,Tm [1],folding enthalpy [2]
GCGGCCGGAAACGACCGC ((((.((....)).)))),67.2 °C,-34.9 kcal/mol
GCCCGGTCGAAAGACGGC (((..(((....)))))),51.7 °C,-18.1 kcal/mol
GGCTCCGGAAACGGAGTC (.(((((....))))).),60.8 °C,-30.1 kcal/mol
GGCAGCGAAAGCTCTGCC ((((((....)))..))),52.4 °C,-24.5 kcal/mol
GGTCCAGCGAAAGCTACC (((..(((....)))))),30.1 °C,-10.7 kcal/mol
GCCGTGCGAAAGCGGGGC (((..((....))..))),67.3 °C,-34.8 kcal/mol
GACAGGCGAAAGCCAGTC (((.(((....))).))),58.1 °C,-25.8 kcal/mol
GAGGTGACGAAAGTCCTC (((..(((....)))))),34.9 °C,-17.6 kcal/mol
GTCTGGCCGAAAGGCGAC (((..(((....)))))),43.9 °C,-15.7 kcal/mol
GGTAACGAAAGTTAAACC ((((((....)))..))),32.3 °C,-16.1 kcal/mol
GCGTCGCGAAAGCGTTGC ((..(((....)))..)),48.6 °C,-17.9 kcal/mol
GATGCCGAAAGGCTAATC ((((((....)))..))),30.1 °C,-9.64 kcal/mol
GTTACGGGAAACCGCAAC (((.(((....))).))),41.7 °C,-26 kcal/mol
GATCCTTTTGAGGATC ((((((....)))))),54.1 °C,-36.9 kcal/mol
CCACAGAAATGTGG (((((....))))),50.5 °C,-18.5 kcal/mol
GATCCCTCACGGGATC ((((((....)))))),59 °C,-39.5 kcal/mol
GATCCGACGACGGATC ((((((....)))))),56.7 °C,-36.6 kcal/mol
GCCTCCGAAAGGACGGGC ((((((....)))..))),48.6 °C,-24.5 kcal/mol
GCGTAGTCACGC ((((....)))),51.5 °C,-21.2 kcal/mol
GGTCCCGAAAGGGTGACC ((((((....)))..))),48 °C,-19.6 kcal/mol
GTGCGCGAAAGCGTCCAC ((((((....)))..))),36.4 °C,-9.9 kcal/mol
GGTAATGGAAACATTATC (.(((((....))))).),35.7 °C,-26.8 kcal/mol
GCCTCCGAAAGGATCGGC ((((((....)))..))),45.3 °C,-24.2 kcal/mol

Sequence,Tm [1],folding enthalpy [2]
GCCTTGCGAAAGCTAGGC ((((.((....)).)))),67.2 °C,-44.4 kcal/mol
GATCTGGTCCAGATC ((((((...)))))),50.8 °C,-33.4 kcal/mol
GCTTGAGGAAACTCAAAC (.(((((....))))).),30.6 °C,-13.8 kcal/mol
GCGCACGAAAGTGTACGC ((((((....)))..))),53.5 °C,-23.8 kcal/mol
GCTAAATCGAAAGATAGC (((..(((....)))))),33.9 °C,-18.4 kcal/mol
GATCATTTGGATGATC ((((((....)))))),48.5 °C,-36.9 kcal/mol
TCCTTGAAAAAGGA (((((....))))),35.1 °C,-11.1 kcal/mol
GGCGGCGAAAGCCATGCC ((((((....)))..))),59.8 °C,-16.5 kcal/mol
GCCCAACGAAAGTTTGGC (((.(((....))).))),50.2 °C,-28.1 kcal/mol
GTAGCAGAAATGCTAC ((((((....)))))),55.9 °C,-35.4 kcal/mol
CGCCCGGAAACGGGTGCG ((((((....)))..))),57.5 °C,-10.7 kcal/mol
GACTGACGAAAGTCGTC (((.(((....)))))),52.6 °C,-14.2 kcal/mol
GTGCATGAAAATGCAC ((((((....)))))),67 °C,-31.6 kcal/mol
CGACACGGAAACGTTCG (((.(((....)))))),42 °C,-35 kcal/mol
GGATCGTCGAAAGACTCC (((..(((....)))))),28.9 °C,-11.8 kcal/mol
GTGCGAGGAAACTTGCAC ((((.((....)).)))),53.7 °C,-54 kcal/mol
GATCTGTCCTCAGATC ((((((....)))))),51 °C,-46.8 kcal/mol
GTACCAGGAAACTGGTGC (.(((((....))))).),51.4 °C,-43 kcal/mol
GTGGTAGGAAACCACCAC (((((.(....).))))),49.4 °C,-22.5 kcal/mol
GATCTCAATTGAGATC ((((((....)))))),53.1 °C,-38 kcal/mol
GTTTTTACGAAAGTAAAC (((..(((....)))))),29.9 °C,-17.1 kcal/mol
GATACCGAAAGGTGAATC ((((((....)))..))),27.2 °C,-12.6 kcal/mol
GAGCTTGCGAAAGCACTC (((..(((....)))))),39.7 °C,-10.9 kcal/mol
